Screening results (PubChem BioAssay)
Neddyl block – inhibitors of cullin neddylation, primary screen, biochemical, TR-FRET, uHTS, NAE and Ubc12 | calls only at 25 µM | 360,000 tested, 0.58% active | NEDD8-conjugating enzyme Ubc12 (Homo sapiens) + NEDD8-activating enzyme E1 regulatory …; in the data active = inhibition above about 36%
MT1-MMP act inh – blockers of MT1-MMP proenzyme processing, primary screen, HT1080 RFP-PRO-GFP cells, GFP/RFP fluorescence; GFP/RFP ratio fluorescence, overnight; percent of plate control window, DMSO zero; 360,000 tested, 0.061% active; AID 651647, 2012; GFP/RFP ratio change, % at 20 µM; Matrix metalloproteinase-14 (Homo sapiens), P50281;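 active = GFP/RFP ratio change of at least 30% with cell ATP level not reduced by more than half and red fluorescence within 50% of control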
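Test system: HT1080 cells expressing an RFP-PRO-GFP fluorescent reporter construct / Compound dosing: single-point 20 µM compound, 1% DMSO / Schedule: cells overnight before dosing, compound overnight, 37 °C, 5% CO2 / Evaluation: GFP/RFP fluorescence ratio / Control set: DMSO and RFP-L50D-GFP cell wells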
proKLK7 act – proKLK7 zymogen activators, primary screen, biochemical, fluorescence intensity; activation, % at 7 µM; Kallikrein-7 (Homo sapiens), P49862; AID 652039, 2013; purified proKLK7, EDANS-DABCYL substrate fluorescence; 100% is mature enzyme control, 0% vehicle; 370,000 tested, 0.9% active;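 active = activation above the mean of all tested compounds plus 3 SD, computed per campaign excluding outliers beyond control limits, cut at about 13% in these data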
DDE Tn6 FP inh – inhibitors of Tn6 peptide binding to fibrin DD(E), primary screen, biochemical, fluorescence polarization, human fibrin, Tn6 probe. Fibrin DD(E) TRITC-Tn6 fluorescence polarization displacement. AID 720509, 2013. 370,000 tested, 0.21% active. inhibition, % at 8.3 µM. Fibrinogen beta chain (Homo sapiens), P02675;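 active = inhibition above a per-campaign cutoff: mean of compounds within control limits plus 3 SD, cut at about 15% in these data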;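 also: 0% = median of all compound wells on the plate and 100% = blocking peptide control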
Target sequence (P02675 whole entry, looked up): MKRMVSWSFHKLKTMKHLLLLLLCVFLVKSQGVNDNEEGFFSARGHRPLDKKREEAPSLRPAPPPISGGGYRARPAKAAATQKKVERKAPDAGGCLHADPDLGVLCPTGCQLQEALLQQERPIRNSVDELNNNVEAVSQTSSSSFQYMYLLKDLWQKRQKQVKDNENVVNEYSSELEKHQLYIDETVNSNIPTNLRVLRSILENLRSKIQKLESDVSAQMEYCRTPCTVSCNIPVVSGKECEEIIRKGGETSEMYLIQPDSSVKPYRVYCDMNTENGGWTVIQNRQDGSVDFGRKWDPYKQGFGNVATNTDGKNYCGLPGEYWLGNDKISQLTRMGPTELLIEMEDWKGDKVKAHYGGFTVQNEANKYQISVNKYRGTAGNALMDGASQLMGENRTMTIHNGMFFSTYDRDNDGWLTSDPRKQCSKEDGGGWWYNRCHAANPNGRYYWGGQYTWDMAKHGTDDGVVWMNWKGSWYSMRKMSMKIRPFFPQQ
SKN-1 inh – suppressors of acrylamide-induced Pgst-4::GFP reporter in worms, primary screen, SKN-1 inhibitor project, whole organism, uHTS, GFP/RFP fluorescence ratio, strain VP596 | inhibition, % at 21.8 µM | C. elegans VP596 Pgst-4::GFP/RFP ratio, 24 h | AID 624304, 2012 | 360,000 tested, 0.49% active;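 active = interference check ratio from 0.5 to 1.5 plus GFP to RFP signal ratio inhibition reaching or exceeding a fixed threshold, cut at about 30% in these data, passing the limit was not always enough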
DDE Tn7 FP inh – inhibitors of Tn7 peptide binding to fibrin DD(E), primary screen, biochemical, fluorescence polarization, human fibrin, Tn7 probe; Fibrinogen beta chain (Homo sapiens), P02675; FP displacement of FITC-Tn7 peptide from fibrin DD(E); 0% = median of compound wells per plate; inhibition, % at 8.3 µM; 370,000 tested, 0.13% active; AID 720508, 2013;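 active = inhibition above the mean of compounds falling within the control limits plus 3 SD of them, cut at about 14% in these data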;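 also: 0% = plate median of compound wells and 100% = 10 µM Aha-Tn7 peptide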
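Also added: labelled Tn7 tracer, 0.1 µM; Assay system: human fibrin DD(E) protein; Amount: 2 µM fibrin DD(E); Schedule: 10 min compound pre-incubation, 3 h probe incubation at room temperature; Repeats: one replicate per compound; Read-out basis: percent inhibition; Measured by: fluorescence polarization of the labelled Tn7 tracer.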
Neddyl inh conf – blockade of NEDD8 conjugation to cullin – biochemical, TR-FRET, single concentration, confirmation | TR-FRET cullin neddylation biochemical assay | calls only at 25 µM | 1,800 tested, 13% active | AID 652217, 2013 | shares compounds with Neddyl block; in the data active = inhibition above about 40%;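 also: neddylation substrate is the cullin 1 ring ligase complex with SKP2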
Active calls of the source: *; i = inactive; · = not tested or not shown; + = active, no number. A selection: hits, their analogues and other compounds. The true share with any hit is near 2.2%.

SMILES	Neddyl block	MT1-MMP act inh	proKLK7 act	DDE Tn6 FP inh	SKN-1 inh	DDE Tn7 FP inh	Neddyl inh conf
Cc1ccc(-c2ccc3nnc(SCC(N)=O)n3n2)cc1	·	6	6	5	-9	3	·
O=C(Nc1ccc(NC(=O)c2ccco2)c(Cl)c1)c1ccccc1	i	-5	0	-1	5	1	·
COc1ccc(/C=N/NC(=O)c2ccc(N(C)S(=O)(=O)c3ccccc3)cc2)c(OC)c1	+	1	0	-4	2	-1	i
CCOC(=O)Cc1c(Cl)c2ccccc2[nH]c1=O	i	1	0	2	1	5	·
CCc1ccc2oc(-c3ccc(OC)cc3)cc(=Nc3cccc(C(=O)O)c3)c2c1	+	5	-35	5	14	6	i
Cc1cc(-c2ccccc2)[nH]c(=O)c1C#N	+	2	-14	3	-3	1	·
CCCc1cc(=O)oc2c(C)c(OCC(=O)NCCCn3ccnc3)ccc12	i	-1	0	-5	-15	-1	·
CSc1nc2nccc(-c3ccc4c(c3)OCO4)n2n1	+	-2	4	3	20	-5	i
COc1ccc(NC(=O)CSc2nc3nc(-c4cccs4)cc(C(F)(F)F)c3c(=O)[nH]2)c(OC)c1	+	5	2	-4	-2	-4	i
COCCCNC(=S)N(CCCO)Cc1cc2cc3c(cc2[nH]c1=O)OCO3	+	-1	4	-4	12	-1	i
CC(C)Cc1csc(NC(=O)c2ccc(Cl)cc2)c1C(=O)O	+	1	0	4	12	7	i
O=C(Nc1cccn(Cc2c(F)cccc2Cl)c1=O)NC1CCCCC1	i	-20	1	-6	15	-2	·
CN(/N=C/c1cccnc1)c1cnc2ccccc2n1	+	-2	-85	-2	31	-2	i
[O-]C1=N/[N+](=C/c2ccccc2Cl)CC1	i	7	0	-7	35*	-3	·
COc1ccccc1-c1c(C(F)(F)F)oc2c(CN(C)C)c(O)ccc2c1=O	i	3	7	3	7	-2	·
COc1ccc2cc(C(=O)C3CCCN(Cc4cnc(N5CCOCC5)s4)C3)ccc2c1 (stereo unspecified)	+	-1	3	-6	-3	1	i
CCN1C(=O)c2cccc3c(S(=O)(=O)Nc4ccc(O)c(C(=O)O)c4)ccc1c23	i	0	1	-6	10	1	·
O=C(COc1ccccc1)NS(=O)(=O)c1ccc(Cl)cc1	i	3	0	2	-1	1	·
CCOC(=O)c1oc2cc(O)cc(C)c2c1C	+	6	-20	2	-13	-2	+
COc1ccc(-c2cc(C(=O)N3CC(C)CC(C)C3)c3ccccc3n2)cc1OC (stereo unspecified)	+	-2	2	-5	11	8	·
CC(=O)Nc1ccc(C(=O)NCC(=O)OCc2ccccc2F)cc1	i	4	0	-3	-8	5	·
Cn1cc(-c2cccc(C(F)(F)F)c2)cc(C#N)c1=O	i	4	0	0	25	4	·
CCOc1ccc2[nH]c(=O)c(CN(CCO)Cc3nnnn3CCc3ccccc3)cc2c1	+	0	6	2	-3	-3	i
